Data on 21 molecules can be found in ChEMBL document CHEMBL1130414, “Muscarinic analgesics with potent and selective effects on the gastrointestinal tract: potential application for the treatment of irritable bowel syndrome” (J Med Chem, 1997).

The test system of data set [1] is Mustela putorius furo. Nature of the data set: Intravenous effective dose required to produce a 1 mV increase in transmural potential difference in ferrets (GI side effect). The data set is classed as functional. The essentials:
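Anesthetized male ferrets (800–1200 g), fasted 24 h before surgery, dosed iv. Transmural potential difference across jejunal wall measured with calomel half-cells and salt bridges (one in luminal fluid, other via wick electrode in serosal fluid) to an electrometer. Value is dose giving >1 mV rise in potential difference; each animal its own control.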

The next data set concerns Mus musculus. The data set is described as follows: Analgesic activity measured using mouse writhing antinociceptive assay after subcutaneous administration. The data set is classed as functional. The conditions noted are these: sc. In short, it runs like this:
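Male Cr1:CF1 mice, groups of 5–10, given vehicle or compound sc; 25 min later 0.5% acetic acid ip. Writhes per mouse counted in individual chambers 5–10 min after acid (30–35 min post-dose), expressed as mean writhes over 5 min. ED50 from linear regression.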

Data set [2] deals with Muscarinic acetylcholine receptor. The data set is described as follows: Binding affinity against Muscarinic acetylcholine receptors using [3H]oxotremorine-M as radioligand in rat cortex. The essentials:
(§1)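 Rat cortex radioligand displacement with [³H]oxotremorine-M, which labels the agonist conformational state of muscarinic receptors without subtype selectivity. Affinity is reported as Ki (nM) ± SEM.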

The test system of data set [3] is Mustela putorius furo. Nature of the data set: Minimum intravenous effective dose required to inhibit jejunal motility in ferrets. The data set is classed as functional. In short, it runs like this: (§2)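 Anesthetized male ferrets (800–1200 g), fasted 24 h before surgery, dosed iv. Spontaneous jejunal motility recorded manometrically via catheters inserted into jejunum. Value is minimum effective (threshold) dose inhibiting motility; each animal its own control; number of determinations recorded, SEM given when replicates differed.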

For data set [4], the system named is Mustela putorius furo. Nature of the data set: Minimum intravenous effective dose required to inhibit spontaneous motility in ferrets. The data set is classed as functional. The essentials: as §2
Data set [5] is described as follows: Mean plasma concentration measured 1 h following an oral dose of 30 mg/kg. The data set is classed as ADME, organism-based. Also noted: dose 30 mg/kg, route oral. In short, it runs like this: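 Rats dosed orally at 30 mg/kg; parent compound plasma concentration measured 1 h after dosing, reported as mean.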
For data set [6], the target named is Muscarinic acetylcholine receptor. The data set is described as follows: Binding affinity against Muscarinic acetylcholine receptor using [3H]oxotremorine-M as radioligand in rat cortex. In short, it runs like this:
as §1

In the case of `CCCCOc1nsnc1C1=CCCN(C)C1`, in the data set on Mustela putorius furo [1], the “ED (1mV)” value was 0.007 mg/kg. In the data set on Mus musculus, the ED50 (in general, the midpoint of the dose-response relation) was found to be 0.41 mg/kg. In addition, in data set [2], the Ki – broadly, the dissociation constant of the complex between target and ligand, obtained from inhibition or displacement – was 1.4 nM. Moreover, the Dose in the data set with Mustela putorius furo [3] was found to be 0.003 mg/kg.

In the case of `CCCCSc1nccnc1C1CN2CCC1CC2` (configuration not stated), the “ED (1mV)” value in the data set on Mustela putorius furo [1] is 0.03 mg/kg. The 50% effective dose (ED50) with Mus musculus was found to be 3.2 mg/kg. In data set [2], the Ki is reported as 0.5 nM. For the same molecule, the Dose with Mustela putorius furo [3] was 0.003 mg/kg.

As to `FC(F)(F)CCCSc1nsnc1[C@H]1CN2CCC[C@H]1C2`, in the data set with Mustela putorius furo [1], the “ED (1mV)” value worked out at 0.015 mg/kg. Besides, the ED50 came to 0.1 mg/kg with Mus musculus and 0.00017 mg/kg in the data set with Mustela putorius furo [4]. For the same molecule, in data set [2], the Ki worked out at 0.42 nM. In data set [5], this molecule returned a concentration at 1 h of 805 ng/mL.

Turning to `FC(F)(F)CCCCSc1nsnc1[C@@H]1CN2CCC[C@@H]1C2`, the “ED (1mV)” value with Mustela putorius furo [1] worked out at 0.01 mg/kg. For the same molecule, the ED50 in the data set on Mus musculus was 0.07 mg/kg. Also, the Ki in data set [2] is on record as 0.24 nM. Besides, the Dose in the data set with Mustela putorius furo [3] is 0.001 mg/kg.

For `FC(F)(F)CCCSc1nsnc1[C@H]1CN2CCC[C@@H]1C2`, in the data set on Mustela putorius furo [1], the “ED (1mV)” value was above 0.03 mg/kg. The ED50 with Mus musculus turned out to be 1.8 mg/kg; in the data set with Mustela putorius furo [4], 0.0053 mg/kg. In data set [2], the Ki came to 9.6 nM.

As to `CN1CCC=C(c2nsnc2SCCCc2cccs2)C1`, the “ED (1mV)” value in the data set on Mustela putorius furo [1] was 0.03 mg/kg. For the same molecule, in the data set on Mus musculus, the ED50 is above 10 mg/kg. In data set [2], this molecule yielded a Ki of 10 nM. The Dose in the data set on Mustela putorius furo [3] worked out at 0.03 mg/kg.

In the case of `CCCCCCSc1nsnc1C1=CCCN(CC)C1`, the “ED (1mV)” value in the data set with Mustela putorius furo [1] was above 0.03 mg/kg. This molecule also had an ED50 in the data set on Mus musculus above 10 mg/kg. For the same molecule, in data set [2], the Ki is reported as 18 nM. In the data set with Mustela putorius furo [3], this molecule had a Dose above 0.03 mg/kg.

As to `CCCCSc1nsnc1C1=CCCNC1`, in the data set with Mustela putorius furo [1], the “ED (1mV)” value amounted to 0.03 mg/kg. Also, the ED50 in the data set on Mus musculus came out at 0.14 mg/kg. Moreover, the Ki in data set [2] amounted to 3.5 nM. In addition, the Dose with Mustela putorius furo [3] came out at 0.03 mg/kg.

Take `C=CCCCCOc1nsnc1C1=CCCN(C)C1`: in the data set on Mustela putorius furo [1], the “ED (1mV)” value came to 0.003 mg/kg. Further, in the data set on Mus musculus, the 50% effect level (ED50) was put at a dose of 0.9 mg/kg. The same molecule came in with a Ki in data set [2] of 3 nM. For the same molecule, the Dose in the data set with Mustela putorius furo [3] worked out at 0.03 mg/kg.

Take `FC(F)(F)CCSc1nsnc1[C@@H]1CN2CCC[C@@H]1C2`: the “ED (1mV)” value with Mustela putorius furo [1] was determined as 0.01 mg/kg. The molecule also displayed an ED50 in the data set with Mus musculus of 0.1 mg/kg. The molecule also showed a Ki in data set [2] of 0.44 nM. The same molecule had a Dose in the data set on Mustela putorius furo [3] of 0.003 mg/kg.

In the case of `FC(F)(F)CCCSc1nsnc1[C@@H]1CN2CCC[C@H]1C2`, the “ED (1mV)” value with Mustela putorius furo [1] was above 0.03 mg/kg. The figures for the ED50 in the data set with Mus musculus and with Mustela putorius furo [4] were above 10 mg/kg and 0.0047 mg/kg, respectively. The Ki in data set [2] came out at 25 nM.

Take `CN1CCC=C(c2nsnc2SCCCc2ccccc2)C1`: the “ED (1mV)” value with Mustela putorius furo [1] was 0.03 mg/kg. This molecule also showed an ED50 in the data set with Mus musculus above 10 mg/kg. Moreover, in data set [2], the Ki was found to be 1 nM. The molecule further yielded a Dose in the data set on Mustela putorius furo [3] of 0.01 mg/kg.

For `CCCCCCSc1nccnc1C1CN2CCC1CC2` (configuration not stated), the “ED (1mV)” value with Mustela putorius furo [1] was above 0.03 mg/kg. The ED50 in the data set on Mus musculus stood at 2.3 mg/kg. This molecule came in with a Ki in data set [2] of 4 nM. The same molecule displayed a Dose in the data set with Mustela putorius furo [3] above 0.03 mg/kg.

As for `CCCCSc1nsnc1[C@@H]1CN2CCC[C@@H]1C2`, the “ED (1mV)” value in the data set with Mustela putorius furo [1] came to 0.001 mg/kg. This molecule came in with an ED50 in the data set on Mus musculus of 0.19 mg/kg. The molecule also returned a Ki in data set [2] of 0.45 nM. For the same molecule, in data set [5], the concentration at 1 h was 21 ng/mL. The molecule further gave a Dose in the data set on Mustela putorius furo [3] of 0.001 mg/kg.

Turning to `FC(F)(F)CCCSc1nsnc1[C@@H]1CN2CCC[C@@H]1C2`, the “ED (1mV)” value with Mustela putorius furo [1] was found to be 0.002 mg/kg. Besides, the results for the ED50 in the data set on Mus musculus and in the data set on Mustela putorius furo [4] were 0.35 mg/kg and 0.017 mg/kg, respectively. This molecule yielded a Ki in data set [2] of 0.33 nM.

`CCCCSc1nsnc1C1CN2CCCC1C2` (racemic): the “ED (1mV)” value in the data set on Mustela putorius furo [1] amounted to 0.001 mg/kg. Further, the ED50 in the data set on Mus musculus turned out to be 0.03 mg/kg. The Ki in data set [2] was determined as 0.36 nM. In the data set with Mustela putorius furo [3], this molecule yielded a Dose of 0.001 mg/kg.

In the case of `FC(F)(F)CCCSc1nsnc1C1CN2CCCC1C2` (racemic), the “ED (1mV)” value with Mustela putorius furo [1] worked out at 0.03 mg/kg. The ED50 with Mus musculus is 0.1 mg/kg. In data set [6], this molecule came in with an inhibition constant Ki of 0.4 nM. In the data set on Mustela putorius furo [3], this molecule yielded a Dose of 0.001 mg/kg.

In the case of `CC(C)CCCSc1nsnc1C1CN2CCCC1C2` (racemic), in the data set with Mustela putorius furo [1], the “ED (1mV)” value came out at 0.003 mg/kg. This molecule had an ED50 in the data set with Mus musculus of 0.95 mg/kg. In addition, the Ki in data set [2] worked out at 0.91 nM. Besides, the Dose with Mustela putorius furo [3] worked out at 0.03 mg/kg.

For the molecule `CN1[C@@H]2CC[C@H]1C[C@@H](OC(=O)C(CO)c1ccccc1)C2` (some centres not stated) [ATROPINE], in the data set with Mustela putorius furo [1], the “ED (1mV)” value is above 0.03 mg/kg. Also, the ED50 with Mus musculus was above 30 mg/kg; in the data set on Mustela putorius furo [4] it was 0.00073 mg/kg.

Turning to `CN1CC[C@]23c4c5ccc(O)c4O[C@H]2[C@@H](O)C=C[C@H]3[C@H]1C5` [MORPHINE], the ED50 in the data set with Mus musculus came to 0.3 mg/kg.

With `CCCCSc1nsnc1C1CN2CCC1CC2` (configuration not stated) [VEDACLIDINE], the “ED (1mV)” value in the data set with Mustela putorius furo [1] turned out to be 0.01 mg/kg. The molecule also came in with an ED50 in the data set on Mus musculus of 0.19 mg/kg. For the same molecule, the Ki in data set [2] was determined as 0.4 nM. In the data set with Mustela putorius furo [3], this molecule displayed a Dose of 0.003 mg/kg.
